Tests used:
[1] = molecular target: T1, Urease subunit alpha/Urease subunit beta (Helicobacter pylori (strain ATCC 700392 / 26695) (Campylobacterpylori), UniProt P69996); test: Inhibition of Helicobacter pylori ATCC 43504 urease assessed as reduction in ammonia production using urea as substrate preincubated for 1.5 hrs under cell free condition by indophenol method; format: protein-complex assay, Helicobacter pylori NCTC 11637 = CCUG 17874 = ATCC 43504
Method in brief: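 Crude urease from H. pylori ATCC 43504 grown 24 h at 37 °C, micro-aerobic, in Brucella broth with 10% sheep blood. Cells were PBS-washed, frozen at −80 °C, sonicated with protease inhibitors, centrifuged, desalted on G-25 and kept in 50% glycerol at 4 °C. Enzyme (10U) was preincubated with compound 1.5 h at room temperature. Ammonia was read by the indophenol method.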

[2] = molecular target: T2, Urease subunit alpha/Urease subunit beta (Helicobacter pylori (strain ATCC 700392 / 26695) (Campylobacterpylori)) (UniProt P69996+P14916); test: Ratio of IC50 for inhibition of urease in Helicobacter pylori ATCC 43504 intact cells to IC50 for inhibition of Helicobacter pylori ATCC 43504 urease under cell free condition; conditions: Helicobacter pylori NCTC 11637 = CCUG 17874 = ATCC 43504
T2 sequence (P14916 whole entry, looked up): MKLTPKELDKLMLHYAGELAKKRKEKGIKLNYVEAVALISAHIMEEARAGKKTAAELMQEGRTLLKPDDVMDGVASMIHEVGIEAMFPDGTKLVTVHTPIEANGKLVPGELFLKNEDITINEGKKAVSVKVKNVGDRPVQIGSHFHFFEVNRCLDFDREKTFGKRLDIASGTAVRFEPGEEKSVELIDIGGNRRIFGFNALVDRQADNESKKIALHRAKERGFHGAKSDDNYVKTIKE
T2 sequence (P69996 whole entry, looked up): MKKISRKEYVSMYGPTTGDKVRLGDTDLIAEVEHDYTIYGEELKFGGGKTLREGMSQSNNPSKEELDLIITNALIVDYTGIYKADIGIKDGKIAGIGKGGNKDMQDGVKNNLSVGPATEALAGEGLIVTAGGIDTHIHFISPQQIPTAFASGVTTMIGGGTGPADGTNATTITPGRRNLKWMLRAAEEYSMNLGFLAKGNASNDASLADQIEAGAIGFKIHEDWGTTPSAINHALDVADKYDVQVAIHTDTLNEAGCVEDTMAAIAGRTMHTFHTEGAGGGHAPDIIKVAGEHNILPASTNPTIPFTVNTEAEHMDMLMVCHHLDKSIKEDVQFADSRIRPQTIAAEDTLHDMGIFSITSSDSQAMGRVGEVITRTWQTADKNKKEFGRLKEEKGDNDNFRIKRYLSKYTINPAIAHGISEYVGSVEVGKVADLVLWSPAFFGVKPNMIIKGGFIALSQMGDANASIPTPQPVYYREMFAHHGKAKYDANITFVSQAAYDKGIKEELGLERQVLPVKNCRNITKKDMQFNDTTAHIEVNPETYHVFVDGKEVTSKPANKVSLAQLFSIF

[3] = molecular target: T1, Urease subunit alpha/Urease subunit beta; test: (§1) Inhibition of urease in Helicobacter pylori ATCC 43504 assessed as reduction in ammonia production using urea as substrate preincubated for 1.5 hrs by indophenol method; format: protein-complex assay, Helicobacter pylori NCTC 11637 = CCUG 17874 = ATCC 43504
Method in brief: (§2)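 Crude urease from sonicated H. pylori cells (grown 24 h, 37 °C, microaerobic, Brucella broth + 10% sheep blood), PBS-washed, frozen at –80 °C, desalted on Sephadex G-25, stored in 50% glycerol at 4 °C; 10U enzyme preincubated with compound 1.5 h at room temperature; ammonia measured by Weatherburn indophenol method.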

[4] = molecular target: T2, Urease subunit alpha/Urease subunit beta (Helicobacter pylori (strain ATCC 700392 / 26695) (Campylobacterpylori)); test: as §1; format: protein-complex assay; conditions: Helicobacter pylori NCTC 11637 = CCUG 17874 = ATCC 43504; method in brief: as §2
[5] = molecular target: T2, Urease subunit alpha/Urease subunit beta (Helicobacter pylori (strain ATCC 700392 / 26695) (Campylobacterpylori)); test: Potency index, ratio of acetohydroxamic acid IC50 to compound IC50 for inhibition of Helicobacter pylori ATCC 43504 urease; format: protein-complex assay; conditions: Helicobacter pylori NCTC 11637 = CCUG 17874 = ATCC 43504
[6] = molecular target: T2, Urease subunit alpha/Urease subunit beta (Helicobacter pylori (strain ATCC 700392 / 26695) (Campylobacterpylori)); test: Potency index, ratio of acetohydroxamic acid IC50 to compound IC50 for inhibition of urease in Helicobacter pylori ATCC 43504; format: protein-complex assay; conditions: Helicobacter pylori NCTC 11637 = CCUG 17874 = ATCC 43504
[7] = molecular target: T1, Urease subunit alpha/Urease subunit beta; test: Mixed-type inhibition of Helicobacter pylori ATCC 43504 urease assessed as enzyme-inhibitor complex using urea as substrate preincubated for 1.5 hrs; format: protein-complex assay, Helicobacter pylori NCTC 11637 = CCUG 17874 = ATCC 43504
Method in brief: (§3)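 Ammonia production rate measured by the indophenol method over a urea concentration gradient at each fixed inhibitor concentration. Inhibition type was assigned by nonlinear fitting to the general kinetic equation. Ki and Ki' were taken as the X-axis intercepts of linear fits of the fitted parameters against inhibitor concentration.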

[8] = molecular target: T1, Urease subunit alpha/Urease subunit beta; test: Mixed-type inhibition of Helicobacter pylori ATCC 43504 urease assessed as enzyme-substrate-inhibitor complex using urea as substrate preincubated for 1.5 hrs; format: protein-complex assay, Helicobacter pylori NCTC 11637 = CCUG 17874 = ATCC 43504; method in brief: as §3

T1 sequence (P69996 whole entry): as the sequence (P69996 whole entry, looked up) above
T1 sequence (P14916 whole entry, further chain): as the sequence (P14916 whole entry, looked up) above

Structure (SMILES) | IC50 [1] [µM] | further results
O=C(CCOc1ccccc1)NO | 4.18 | 
O=C(COc1ccccc1[N+](=O)[O-])NO | 144 | 
COc1ccc(OCCC(=O)NO)cc1 | 8.35 | 
O=C(COc1cccc(F)c1)NO | 27 | 
O=C(COc1cc(F)cc(F)c1)NO | 205 | 
O=C(CCOc1ccc(Cl)c(Cl)c1)NO | 0.061 | Ratio IC50 [2]: 14 to 24; IC50 [3]: 0.89 µM; inhibition [4]: Dose-dependent effect; Ratio IC50 [5]: > 450; Ratio IC50 [6]: > 120
Cc1cc(C)cc(OCC(=O)NO)c1 | 41.9 | 
Cc1cccc(OCC(=O)NO)c1 | 85.1 | 
O=C(COc1c(Cl)cccc1Cl)NO | 353 | 
Cc1cc(C)cc(OCCC(=O)NO)c1 | 10.4 | 
O=C(COc1cccc(Cl)c1)NO | 10.4 | 
O=C(COc1cccc(Cl)c1Cl)NO | 179 | 
O=C(CCOc1cccc(F)c1)NO | 2.05 | 
O=C(COc1ccc(Cl)cc1Cl)NO | 0.83 | Ratio IC50 [2]: 14 to 24; IC50 [3]: 21.4 µM; inhibition [4]: Dose-dependent effect
Cc1ccc(OCCC(=O)NO)cc1 | 1.38 | 
O=C(COc1cc(Cl)ccc1Cl)NO | 9.02 | 
O=C(COc1ccc(Br)cc1)NO | 5.35 | 
O=C(COc1cccc([N+](=O)[O-])c1)NO | 94.7 | 
O=C(COc1ccc(F)cc1)NO | 18.9 | 

Structure (SMILES) | IC50 [1] [µM] | further results
O=C(COc1ccccc1F)NO | 121 | 
O=C(CCOc1ccc(Cl)cc1)NO | 0.44 | Ratio IC50 [2]: 14 to 24; Ki [7]: 0.043 µM; IC50 [3]: 8.2 µM; inhibition [4]: Dose-dependent effect; Ki [8]: 0.054 µM
Cc1ccccc1OCCC(=O)NO | 6.74 | 
O=C(COc1ccccc1)NO | 131 | 
O=C(COc1ccc([N+](=O)[O-])cc1)NO | 62.1 | 
O=C(CCOc1cc(Cl)ccc1Cl)NO | 13.1 | 
O=C(CCOc1ccc(F)cc1)NO | 1.13 | 
O=C(CCOc1cc(F)cc(F)c1)NO | 5.09 | 
Cc1ccc(OCC(=O)NO)cc1 | 57.1 | 
Cc1ccccc1OCC(=O)NO | 154 | 
O=C(CCOc1ccc(Br)cc1)NO | 0.86 | Ratio IC50 [2]: 14 to 24; IC50 [3]: 16.3 µM; inhibition [4]: Dose-dependent effect
O=C(COc1ccccc1Cl)NO | 78.5 | 
COc1ccc(OCC(=O)NO)cc1 | 49.5 | 
Cc1cccc(OCCC(=O)NO)c1 | 3.38 | 
O=C(CCOc1cccc(Cl)c1)NO | 1.23 | 
O=C(COc1ccc(Cl)cc1)NO | 1.26 | 
O=C(COc1ccc(Cl)c(Cl)c1)NO | 0.52 | Ratio IC50 [2]: 14 to 24; IC50 [3]: 12.8 µM; inhibition [4]: Dose-dependent effect
O=C(COc1cc(Cl)cc(Cl)c1)NO | 3.22 | 
